≈ marks a conversion by molar mass, not a printed value. Calls of active or inactive are those of the source. The rule behind the calls is not given here. Bounds are passed on as bounds.

Experimental findings from ChEMBL document CHEMBL1158972, “New cytotoxic beta-carboline alkaloids from the marine bryozoan, Cribricellina cribraria” (J Nat Prod, 1991) are described below.

The test system of series [1] is Bacillus subtilis. Put plainly: Antimicrobial activity against Bacillus subtilis at 30 ug. It counts as functional. Particulars: read-out: IZ.
Series [2] deals with Candida albicans. As to the kind of experiment: Antimicrobial activity against Candida albicans at 30 ug. It counts as functional. Particulars: read-out: IZ.
Series [3] concerns Pseudomonas aeruginosa. As to the kind of experiment: Antimicrobial activity against Pseudomonas aeruginosa assessed per disk. It counts as functional.
The subject of series [4] is Candida albicans. As to the kind of experiment: Antimicrobial activity against Candida albicans assessed per disk. It counts as functional.
Series [5] relates to Human alphaherpesvirus 1. As to the kind of experiment: Antiviral activity against Herpes simplex virus (type 1 / strain F) ATCC VR 733 in african green monkey BSC1 cells assessed as excess radius from disk edge at 5 ug/disk. The format is functional, BSC-1. As to conditions: Human alphaherpesvirus 1, Strain F ATCC VR 733; read-out: IZ. In short, it runs like this:
(§1)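 Disc assay of herpes simplex type I (strain F, ATCC VR 733) on a BSC cell line (ATCC CCL 26). The antiviral zone is scored as excess radius from the disc edge: 2+ = 2-4 mm, 3+ = 4-6 mm, ww = zone over the whole well.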

Series [6] relates to Escherichia coli. As to the kind of experiment: Antimicrobial activity against Escherichia coli assessed per disk. The format is functional.
Series [7] can be described thus: Cytotoxicity against african green monkey BSC1 cells at 5 ug/disk. It counts as cell-based. Particulars: chlorocebus aethiops, bsc-1. Summed up:
(§2)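 Cytotoxic zone around the disc on a BSC monolayer (ATCC CCL 26), scored as excess radius beyond the disc edge: 2+ = 2-4 mm, 3+ = 4-6 mm, ww = zone over the whole well.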

Series [8] in a line: Cytotoxicity against african green monkey BSC1 cells at 1 ug/disk. It counts as cell-based. Particulars: chlorocebus aethiops, bsc-1. Summed up:
as §2

For series [9], the system named is Bacillus subtilis. Put plainly: Antimicrobial activity against Bacillus subtilis assessed per disk. It counts as functional.
Series [10] has as its system Trichophyton mentagrophytes. As to the kind of experiment: Antimicrobial activity against Trichophyton mentagrophytes assessed per disk. The format is functional.
The nature of series [11]: Cytotoxicity against african green monkey BSC1 cells at 20 ug/disk. The format is cell-based. Particulars: chlorocebus aethiops, bsc-1. In short, it runs like this: as §2
Series [12] concerns P388. As to the kind of experiment: Cytotoxicity against mouse P388 cells. It counts as functional, cell-based. In short, it runs like this: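 P-388 leukemia line (ATCC CCL 46). The value is the sample concentration, in ng/ml, that reduces cell growth by 50%.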
The test system of series [13] is Amorphotheca resinae. As to the kind of experiment: Antimicrobial activity against Cladosporium resinae assessed per disk. The format is functional.
In series [14] the test system is Human alphaherpesvirus 1. Put plainly: Antiviral activity against Herpes simplex virus (type 1 / strain F) ATCC VR 733 in african green monkey BSC1 cells assessed as excess radius from disk edge at 1 ug/disk. It counts as functional, organism-based. Particulars: BSC-1. In short, it runs like this:
as §1

Series [15] in a line: Cytotoxicity against african green monkey BSC1 cells at 2 ug/disk. The format is cell-based. As to conditions: chlorocebus aethiops, bsc-1. Summed up:
as §2

Series [16] is described as follows: Cytotoxicity against african green monkey BSC1 cells at 10 ug/disk. It counts as cell-based. Particulars: chlorocebus aethiops, bsc-1. In short, it runs like this: as §2
A short description of series [17]: Cytotoxicity against african green monkey BSC1 cells at 40 ug/disk. The format is cell-based. Particulars: chlorocebus aethiops, bsc-1. In short, it runs like this:
as §2

For series [18], the system named is Human alphaherpesvirus 1. Put plainly: Antiviral activity against Herpes simplex virus (type 1 / strain F) ATCC VR 733 in african green monkey BSC1 cells assessed as excess radius from disk edge at 40 ug/disk. The format is functional, BSC-1. Particulars: Human alphaherpesvirus 1, Strain F ATCC VR 733; read-out: IZ. In short, it runs like this: as §1
Series [19] relates to Human alphaherpesvirus 1. Put plainly: Antiviral activity against Herpes simplex virus (type 1 / strain F) ATCC VR 733 in african green monkey BSC1 cells assessed as excess radius from disk edge at 10 ug/disk. It counts as functional, organism-based. As to conditions: BSC-1. Summed up:
as §1

In the case of `O=C(N[C@H](CO)[C@H](O)c1ccc([N+](=O)[O-])cc1)C(Cl)Cl` [CHLORAMPHENICOL], the results for the zone of inhibition at 30 µg/disc in [1] and in [2] were 12 mm and 8 mm, respectively.

A word on the IC50: it is the concentration that inhibits the measured activity by half. On to `C=Cc1nccc2c1[nH]c1c(OC(C)=O)cccc12`, for which the MIC is more than 60 µg in [3]; 15 µg in series [4]; more than 60 µg in [6]; 7.5 µg in series [9]; 0.9 µg in series [10]; more than 60 µg in [13]. Also, the zone of inhibition at 5 µg/disc in series [5] amounted to 1 mm. In addition, the “inhibition zone (IZ)” value in series [7] is listed as 2 mm; in series [8] it was “Not Active”; in [15], “Active”. Further, the outcome in series [11] was Active. The compound also registered an IC50 in series [12] of 0.65 µg/mL (≈ 2.58 µM). Also, in series [14], the “inhibition zone (IZ)” value is “inactive”.

`CCCCCCc1nccc2c1[nH]c1ccccc12`: the MIC was more than 60 µg in [3]; more than 60 µg in [4]; more than 60 µg in [6]; more than 60 µg in series [9]; 1.9 µg in series [10]; 7.5 µg in series [13]. Further, the “inhibition zone (IZ)” value in series [16] and in series [17] was 1 mm each time. Also, the zone of inhibition at 40 µg/disc in series [18] was found to be 1 mm. The “inhibition zone (IZ)” value in series [19] was “inactive”. In series [12], this compound came in with an IC50 of 9 µg/mL (≈ 35.7 µM).
